Several values for one entry are separate records, joined by “and”; a condition that tells them apart may be missing. Equal entries are not always repeated.
Tests used:
Assay type in all cases: functional, Mus musculus
C3H 10T1/2 [1] = assay: Inhibition of neoplastic transformation at a concentration of 10e-6 M
Method in brief: (§1)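 C3H10T1/2 cells given 3-MCA (3 μg/mL) for 24 h, then 7 days later continuous retinoid in acetone (final 0.5%), renewed at each weekly medium change, for 4 weeks. Cultures were fixed, stained and scored for type II and III transformed foci; result as foci/dish and % of MCA-treated control. 12 dishes per group.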

C3H 10T1/2 [2] = assay: Inhibition of neoplastic transformation at a concentration of 10e-8 M; set-up: scale not given: the % may be the effect or the level left; method in brief: as §1
C3H 10T1/2 [3] = assay: Tested for toxicity against C3H10T1/2 cell line of murine embryo fibroblasts at 10e-6 M
Method in brief: (§2)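 C3H10T1/2 cells plated at clonal density and exposed to retinoid in acetone (0.5%) for 7 days. Plating efficiency was normalized to the MCA-treated (1 day) control plating efficiency.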

C3H 10T1/2 [4] = assay: Tested for toxicity against C3H10T1/2 cell line of murine embryo fibroblasts at 10e-8 M; method in brief: as §2
C3H 10T1/2 [5] = assay: The compound was tested for inhibition of neoplastic transformation, at a concentration of 10e-10 M; set-up: scale not given: the % may be the effect or the level left; method in brief: as §1
C3H 10T1/2 [6] = assay: Toxicity against C3H10T1/2 cell line of murine embryo fibroblasts at 10e-10 M; method in brief: as §2
C3H 10T1/2 [7] = assay: Inhibition of neoplastic transformation was measured by measuring the transformed foci per dish at 10e-6 M; method in brief: as §1
C3H 10T1/2 [8] = assay: Tested for inhibition of neoplastic transformation by measuring the transformed foci per dish at 10e-10 M; method in brief: as §1
C3H 10T1/2 [9] = assay: Tested for inhibition of neoplastic transformation by measuring the transformed foci per dish at 10e-8 M; method in brief: as §1
C3H 10T1/2 [10] = assay: Tested for anticancer activity by measuring the number of communicating cells using gap junctional communication assay at 10e-6 M (P>0.05)
C3H 10T1/2 [11] = assay: Tested for anticancer activity by measuring the number of communicating cells using gap junctional communication assay at 10e-6 M (P>0.001)
C3H 10T1/2 [12] = assay: Tested for anticancer activity by measuring the number of communicating cells using gap junctional communication assay at 10e-6 M
C3H 10T1/2 [13] = assay: Tested for anticancer activity by measuring the number of communicating cells using gap junctional communication assay at 10e-6 M (P>0.01)
C3H 10T1/2 [14] = assay: The compound was tested for inhibition of Neoplastic transformation, at a concentration of 10e-10 M; set-up: scale not given: the % may be the effect or the level left; method in brief: as §1
C3H 10T1/2 [15] = assay: Tested for anticancer activity by measuring the number of communicating cells using gap junctional communication assay at 10*e-6 M (P>0.001)
C3H 10T1/2 [16] = assay: Inhibition of Neoplastic transformation at a concentration of 10*e-6 M; set-up: scale not given: the % may be the effect or the level left; method in brief: as §1
C3H 10T1/2 [17] = assay: Inhibition of Neoplastic transformation at a concentration of 10*e-8 M; set-up: scale not given: the % may be the effect or the level left; method in brief: as §1
C3H 10T1/2 [18] = assay: Tested for toxicity against C3H10T1/2 cell line of murine embryo fibroblasts at 10 e-6 M; method in brief: as §2
C3H 10T1/2 [19] = assay: Tested for toxicity against C3H10T1/2 cell line of murine embryo fibroblasts at 10*e-8 M; method in brief: as §2
C3H 10T1/2 [20] = assay: The compound was tested for inhibition of Neoplastic transformation, at a concentration of 10*e-10 M; set-up: scale not given: the % may be the effect or the level left; method in brief: as §1
C3H 10T1/2 [21] = assay: Toxicity against C3H10T1/2 cell line of murine embryo fibroblasts at 10*e-10 M; method in brief: as §2
C3H 10T1/2 [22] = assay: Inhibition of neoplastic transformation was measured by measuring the transformed foci per dish at 10 e-6 M; method in brief: as §1
C3H 10T1/2 [23] = assay: Tested for inhibition of neoplastic transformation by measuring the transformed foci per dish at 10*e-10 M; method in brief: as §1
C3H 10T1/2 [24] = assay: Tested for inhibition of neoplastic transformation by measuring the transformed foci per dish at 10*e-8 M; method in brief: as §1

Structure (SMILES) | Transformed foci, % of MCA-treated control (C3H 10T1/2 [1]) [%] | Control (C3H 10T1/2 [2]) [%] | Control (C3H 10T1/2 [3]) | Control (C3H 10T1/2 [4]) | Control (C3H 10T1/2 [5]) [%] | Control (C3H 10T1/2 [6]) | Foci/dish (C3H 10T1/2 [7]) | Foci/dish (C3H 10T1/2 [8]) | Foci/dish (C3H 10T1/2 [9]) | also measured
Cc1cc(/C=C/C=C/C(=C\C(=O)O)C(F)(F)F)c2c(C)ccc(C(C)C)cc1-2 | 88 | 88 | 178% | 156% | 88 | 98% | 0.58 | 0.58 | 0.58 | Communicating cells (C3H 10T1/2 [10]): 5.6
O=C(O)c1ccc(/C=C/c2ccc3cccccc2-3)cc1 | 12 | 50 | 67% | 147% | 50 | 129% | 0.08 | 0.33 | 0.33 | Communicating cells (C3H 10T1/2 [11]): 7.4
Cc1ccc2c(/C=C/c3ccc(C(=O)O)cc3)ccc(C(C)C)cc1-2 | 0 | 24 | 66% | 75% | 24 | 75% | 0 | 0.16 | 0.16 | Communicating cells (C3H 10T1/2 [11]): 9.5
Cc1cc(/C=C/c2ccc(CO)cc2)c2c(C)ccc(C(C)C)cc1-2 | 104 | 110 | 84% | 138% | 95 | 129% | 1.09 | 1 | 1.16 | Communicating cells (C3H 10T1/2 [12]): 4.9
CC(/C=C/C=C/c1ccc2cccccc1-2)=C(/F)C(=O)O | 12 | 12 | 78% | 120% | 88 | 113% | 0.08 | 0.58 | 0.08 | Communicating cells (C3H 10T1/2 [13]): 8.8
Cc1cc(/C=C/c2ccc(C(=O)O)cc2)c2c(C)ccc(C(C)C)cc1-2 | 0 | 40 | 67% | 94% | 146 | 119% | 0 | 1.54 | 0.42 | Communicating cells (C3H 10T1/2 [11]): 18.3
CC(/C=C/C=C/c1cc(C)c2cc(C(C)C)ccc(C)c1-2)=C\C=O | 119 | 95 | 125% | 129% | 110 | 115% | 1.25 | 1.16 | 1 | Communicating cells (C3H 10T1/2 [12]): 5.7
C/C(=C\c1ccc(C(=O)O)cc1)c1ccc2c(c1)C(C)(C)CCC2(C)C | 0 | 0 | 80% and 85% | 83% and 91% | 0 | 95% and 96% | 0 | 0 | 0 | Communicating cells (C3H 10T1/2 [11]): 21.2; Control (C3H 10T1/2 [14]): 0%; Communicating cells (C3H 10T1/2 [15]): 18.5
Cc1cc(/C=C/C=C/c2ccc(C(=O)O)cc2)c2c(C)ccc(C(C)C)cc1-2 | 75 | 50 | 98% | 94% | 50 | 89% | 0.5 | 0.33 | 0.33 | Communicating cells (C3H 10T1/2 [12]): 2.9
Cc1ccc(C(C)C)cc2c(C)c(/C=C/c3ccc(C(=O)O)cc3)cc1-2 | 24 | 24 | 84% | 129% | 24 | 96% | 0.16 | 0.16 | 0.16 | Communicating cells (C3H 10T1/2 [13]): 7.2
CC(/C=C/C=C/c1cc(C)c2cc(C(C)C)ccc(C)c1-2)=C\C(=O)O |  |  |  |  |  |  |  |  |  | Control (C3H 10T1/2 [16]): 76%; Control (C3H 10T1/2 [17]): 120%; Control (C3H 10T1/2 [18]): 89.1%; Control (C3H 10T1/2 [19]): 120%; Control (C3H 10T1/2 [20]): 103%; Control (C3H 10T1/2 [21]): 116%; Foci/dish (C3H 10T1/2 [22]): 0.8; Foci/dish (C3H 10T1/2 [23]): 1.08; Foci/dish (C3H 10T1/2 [24]): 1.27; Communicating cells (C3H 10T1/2 [15]): 9.1
Cc1cc(/C=C/c2ccc(C=O)cc2)c2c(C)ccc(C(C)C)cc1-2 | 87 | 166 | 58% | 174% | 143 | 142% | 0.91 | 1.5 | 1.75 | Communicating cells (C3H 10T1/2 [13]): 8.7
CC(/C=C/C=C/c1cc(C)c2cc(C(C)C)ccc(C)c1-2)=C\CO | 112 | 142 | 89% | 120% | 142 | 125% | 1.18 | 1.5 | 1.5 | Communicating cells (C3H 10T1/2 [10]): 8.8
CC(/C=C/c1cc(C)c2cc(C(C)C)ccc(C)c1-2)=C\C=C\C(C)=C\C(=O)O | 75 | 61 | 178% | 151% | 61 | 94% | 0.5 | 0.4 | 0.4 | Communicating cells (C3H 10T1/2 [12]): 1.55
